An excerpt weighted towards active compounds, which were near 3% of everything screened.
TAAR1 antagonist: human TAAR1 antagonists, primary screen, Fluo-8 calcium fluorescence, CHO RD-HGA16 cells | Trace amine-associated receptor 1 (Homo sapiens), Q96RJ0 | antagonist | inhibition, % at 3 µM | 360,000 tested, 1.5% active | AID 624466, 2012;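 active = inhibition above a per-plate cutoff, the mean inhibition of test compounds on that plate plus 3 SD, cut at about 49% in these data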;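 also: 0% = DMSO plus EC80 beta-PEA response and 100% = DMSO alone without agonist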
Target sequence (Q96RJ0 whole entry, looked up): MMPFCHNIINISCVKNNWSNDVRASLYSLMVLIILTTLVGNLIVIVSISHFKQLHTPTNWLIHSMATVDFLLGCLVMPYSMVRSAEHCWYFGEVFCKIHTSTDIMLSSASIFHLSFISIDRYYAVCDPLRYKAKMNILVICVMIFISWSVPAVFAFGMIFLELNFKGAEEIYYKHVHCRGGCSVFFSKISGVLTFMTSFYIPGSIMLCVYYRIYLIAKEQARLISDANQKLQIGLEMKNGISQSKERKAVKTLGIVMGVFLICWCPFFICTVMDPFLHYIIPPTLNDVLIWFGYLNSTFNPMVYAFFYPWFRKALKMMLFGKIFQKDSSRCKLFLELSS
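System: CHO RD-HGA16 cells bearing hTAAR1. Reagent: EC80 β-phenethylamine stimulus. Schedule: seeding 17-24 h prior, 75-min 37 °C, 30-min RT dye loading. Signal: Fluo-8 intracellular calcium dye fluorescence, real-time kinetic reads. Read-out: % inhibition from peak post-agonist over basal fluorescence ratio. Benchmarks: vehicle wells and EC80 agonist wells. Replicates: n of 1.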
M4 PAM: human M4 muscarinic receptor positive allosteric modulators, primary screen, CHO-K1 cells, Fluo-8 calcium fluorescence; Muscarinic acetylcholine receptor M4 (Homo sapiens), P08173; activation, % at 3 µM; CHO-K1 hM4/Gqi5, ACh EC20; 0% = ACh EC20, 100% = maximal ACh; 360,000 tested, 0.4% active; AID 624126, 2012;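 active = activation above its plate's cutoff, the mean activation of sample wells plus 3 SD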
CHRM4 agonist: human M4 muscarinic receptor agonists, primary screen, CHO-K1 cells, Fluo-8 calcium fluorescence | activation, % at 3 µM | 360,000 tested, 0.14% active | Muscarinic acetylcholine receptor M4 (Homo sapiens), P08173 | CHO-K1 hM4/Gqi5; vehicle 0%, full acetylcholine response 100%;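 active = activation above the run mean over all test wells plus 3 SD, cut at about 32% in these data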;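 also: peak over basal fluorescence ratio per well then scaled between controls; 0% = DMSO wells and 100% = acetylcholine at EC100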
M4 antag: human M4 muscarinic receptor antagonists, primary screen, CHO cells, Fluo-8 calcium fluorescence; Muscarinic acetylcholine receptor M4 (Homo sapiens), P08173; CHO-hM4 cells, ACh EC80; inhibition, % at 3 µM; 360,000 tested, 0.73% active;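 active = inhibition above its plate's cutoff, the mean inhibition of sample wells plus 3 SD, cut at about 27% in these data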;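 also: 0% = acetylcholine EC80 with DMSO and 100% = DMSO without agonist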
TAAR1 agonist: human TAAR1 agonists, primary screen, Fluo-8 calcium fluorescence, CHO RD-HGA16 cells. Trace amine-associated receptor 1 (Homo sapiens), Q96RJ0. vehicle wells 0%, saturating PEA agonist 100%. activation, % at 3 µM. 360,000 tested, 0.99% active. AID 624467, 2012;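 active = activation above the mean activation of all test compounds in the run plus 3 SD, cut at about 38% in these data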
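System: CHO-derived RD-HGA16 cells with stable Gα16 and human TAAR1 / Times: 17-24 h plating, Fluo-8 75 min 37 °C, 30 min RT / Technique: calcium-sensitive Fluo-8 signal, excitation 470-495, emission 515-575 nm / Measure: % activation relative to PEA EC100 response / Benchmarks: DMSO and PEA EC100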
nonsel antag count: nonselective antagonists in TAAR1 counter-screen cells, counter-screen for hTAAR1 antagonist project, cell-based, fluorescence, calcium; AID 651780, 2012; shares compounds with TAAR1 antagonist; 2,400 tested, 77% active; counterscreen cell line, antagonist mode; inhibition, % at 3 µM; in the data active = inhibition above about 22%;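 also: CHO-Ga16 host cells stimulated with ATP at an EC80 level; 0% = agonist EC80 plus vehicle and 100% = vehicle without agonist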
TAAR1 antag conf: human TAAR1 antagonists, retest of hits, confirmation, cell-based, fluorescence. shares compounds with TAAR1 antagonist. TAAR1-expressing cells, fluorescence antagonist read-out. inhibition, % at 3 µM. 2,400 tested, 40% active. AID 651785, 2012; in the data active = inhibition above about 49%;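 also: CHO-Ga16 host cells challenged with agonist PEA near its EC80; 0% = agonist at EC80 plus vehicle and 100% = vehicle with no agonist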
Ga16 ag counter-1: calcium activation in Ga16-expressing cells, counter-screen for TAAR1 antagonist project, cell-based, fluorescence. AID 651953, 2012. activation, % at 3 µM. 2,400 tested, 18% active. shares compounds with TAAR1 antagonist. agonist counterscreen; in the data active = activation above about 12%;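 also: 0% = vehicle wells and 100% = saturating stimulus response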
TAAR1 ag counter: TAAR1 activation by candidate antagonists – cell-based, fluorescence, counter-screen for TAAR1 antagonist project; shares compounds with TAAR1 antagonist; hTAAR1 cell line, agonist mode; activation, % at 3 µM; 2,400 tested, 2% active; in the data active = activation above about 37%;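 also: CHO cells stably expressing TAAR1 with calcium dye readout; 0% = DMSO vehicle and 100% = full agonist response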
TAAR1 ag conf: human TAAR1 agonists, retest of hits, confirmation, Fluo-8 calcium fluorescence, CHO RD-HGA16 cells | shares compounds with TAAR1 agonist | scaled: DMSO 0%, maximal phenethylamine 100% | activation, % at 3 µM | 2,400 tested, 82% active;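 active = activation above a cutoff set at the run's mean compound activation plus 3 SD, cut at about 39% in these data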
Ga16 ag counter-2: nonselective calcium mobilization agonists, CHO-Ga16 cells, counter-screen for hTAAR1 agonist project, cell-based, fluorescence, CHO-Ga16 parental line. shares compounds with TAAR1 agonist. Fluo-8 calcium fluorescence; normalized to maximal ATP response, DMSO zero. activation, % at 3 µM. 2,400 tested, 50% active. AID 651787, 2012;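 active = activation above the run cutoff, the mean activation over all tested wells plus 3 SD, cut at about 12% in these data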;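 also: 0% = DMSO wells and 100% = maximal ATP response on the peak over basal ratio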
TAAR1 desens: TAAR1 desensitization by agonist hits, confirmation, counter-screen for TAAR1 agonist project, cell-based, fluorescence, tachyphylaxis; shares compounds with TAAR1 agonist; CHO RD-HGA16 hTAAR1, Fluo-8 calcium, beta-PEA response inhibition; inhibition, % at 3 µM; 2,400 tested, 46% active;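 active = inhibition above the run cutoff, the mean inhibition of all test compounds plus 3 SD, cut at about 49% in these data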;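 also: beta-PEA stimulus applied at its EC80; loss of beta-PEA calcium signal after compound pretreatment read as receptor desensitization; 0% = DMSO with beta-PEA at EC80 and 100% = DMSO alone without agonist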
Ga16 nonsel ant: inhibition of ATP-evoked calcium response in CHO-Ga16 cells, counter-screen for TAAR1 agonist project, cell-based, fluorescence; shares compounds with TAAR1 agonist; CHO-Ga16 ATP-induced calcium, Fluo-8 fluorescence; inhibition, % at 3 µM; 2,400 tested, 39% active;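 active = inhibition above the plate's mean compound inhibition plus 3 SD, computed per plate, cut at about 22% in these data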;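 also: 0% = EC80 ATP with DMSO and 100% = DMSO wells without ATP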
Numbers without * were called inactive; x = no result given.

SMILES	TAAR1 antagonist	M4 PAM	CHRM4 agonist	M4 antag	TAAR1 agonist	nonsel antag count	TAAR1 antag conf	Ga16 ag counter-1	TAAR1 ag counter	others
COC(=O)c1ccc(N2C(=O)CC(N3CCC(n4c(=O)[nH]c5ccccc54)CC3)C2=O)cc1 (stereo not given)	17	-2	9	-10	7	x	x	x	x
COc1ccc(-n2nnnc2C(c2cccc3ccccc23)N2CCC3(CC2)C(=O)NCN3c2ccccc2)cc1 (stereo not given)	-10	3	2	2	3	x	x	x	x
COc1ccc2nc(-c3ccc(CN4CCC(n5c(=O)[nH]c6cc(Cl)ccc65)CC4)cc3)c(-c3ccccc3)nc2c1	-10	x	x	x	0	x	x	x	x
CC(C)C12CN3CCN(CC(C3)/C1=N\O)C2	108*	7	0	0	-3	5	10	0	0
O=c1[nH]c2ccccc2n1C1CCN(C(c2cc3ccccc3o2)c2nnnn2Cc2ccccc2)CC1 (stereo not given)	62*	-11	23	20	12	28*	53*	7	12
COc1cc(O)c2c(c1)/C=C/C[C@H](O)[C@H](O)C(=O)CCC[C@H](C)OC2=O	8	0	3	-11	1	x	x	x	x
O=c1[nH]c2ccccc2n1C1CCN(Cc2ccc(-c3[nH]c4cc5ncnc5cc4nc3-c3ccccc3)cc2)CC1	67*	-9	14	7	5	21	40	6	12
COc1ccc(C(=O)C2CCCN(Cc3ccsc3)C2)cc1OC (stereo not given)	3	-2	0	12	1	x	x	x	x
CN(Cc1cccc(-c2ccncc2)c1)C(=O)Oc1ccc([N+](=O)[O-])cc1	x	-11	13	23	x	x	x	x	x
O=P(Oc1ccccc1)(Oc1ccccc1)C(Nc1ccccc1)c1ccccc1 (stereo not given)	88*	-4	10	-6	1	25*	57*	3	4
CN1CCN(CC(=O)Nc2ccc([N+](=O)[O-])cc2C(=O)c2ccccc2)CC1	104*	5	1	0	5	2	-1	1	4
c1ccc(C2CC2)c(OCC2=NCCN2)c1	-15	-4	0	-15	24	x	x	x	x
CCOC(=O)CC(SP1(=S)OCC2(CC=CCC2)CO1)C(=O)OCC (stereo not given)	70*	-10	17	9	8	39*	61*	9	7
CC(C)C[C@@H]1NC(=O)[C@H](Cc2ccccc2)N(C)C(=O)[C@H](C)NC(=O)c2ccccc2NC(=O)[C@H](Cc2ccc(O)cc2)N(C)C1=O	70*	-8	22	24	10	32*	52*	8	8
c1ccc(CCN2CCC3CCNC3C2)cc1 (stereo not given)	-8	x	x	x	3	x	x	x	x
COc1cc(CCN)c(OC)cc1C	8	x	x	x	32	x	x	x	x
CCCCCCn1c(O)c(C=NC2CCN(Cc3ccccc3)CC2)c(=O)[nH]c1=O	11	-7	0	3	4	x	x	x	x
CC(=O)NCC1=C(c2ccc(S(C)(=O)=O)cc2)C[C@@H]2CC[C@H]1N2CCOc1ccccc1	-9	x	x	x	3	x	x	x	x
CN(C)C1C(=O)C(C(N)=O)=C(O)C2(O)C(=O)C3=C(O)c4c(O)cccc4C(C)(O)C3CC12 (stereo not given)	x	5	0	-10	x	x	x	x	x
c1ccc2cc(CC3=NCCN3)ccc2c1	66*	4	1	-4	87*	x	x	x	x	TAAR1 ag conf=98*;Ga16 ag counter-2=3;TAAR1 desens=87*;Ga16 nonsel ant=4
COc1ccc(-n2nnnc2C(c2cccs2)N2CCC(n3c(=O)[nH]c4ccccc43)CC2)cc1 (stereo not given)	71*	-9	18	36*	12	18	46	8	26
CCOC(=O)[C@@H]1[C@H]2COc3ccc(Br)cc3[C@H]2N2C(=O)N(c3cccc(C)c3)C(=O)[C@]12C	1	2	1	12	10	x	x	x	x
COc1ccc(-n2nnnc2C(C2CC2)N2CCC(n3c(=O)[nH]c4ccccc43)CC2)cc1 (stereo not given)	72*	-10	22	17	32	19	51*	11	18
Cn1c2ccccc2c2c(C(=O)N3CCC4(CC3)OCCO4)cn(C3CCCC3)c(=O)c21	56*	-9	12	8	20	23*	42	10	9
C[C@H]1CN([C@@H](C)CO)C(=O)CCCn2cc(nn2)CO[C@@H]1CN(C)C(=O)Oc1cccc2ccccc12	0	x	x	x	0	x	x	x	x
COc1cccc(NP(=O)(Oc2ccccc2)Oc2ccccc2)c1	72*	-12	9	0	6	27*	49*	8	7

Screening data as filed in PubChem.
